Experimental data: ChEMBL document CHEMBL3286279, “The synthesis and biological evaluation of new DNA-directed alkylating agents, phenyl N-mustard-4-anilinoquinoline conjugates containing a urea linker” (Eur J Med Chem, 2014)
The source made the active and inactive calls. The rule behind the calls is not given here.

Tests used:
CCRF-CEM [1] = test: Cytotoxicity against human CCRF-CEM cells after 72 hrs by AlamarBlue assay; type: functional, cell-based
Summary of the method: (§1)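 Growth inhibition read by alamarBlue. After reagent addition, plates were held 6 h at 37 °C and absorbance read at 570 and 600 nm. IC50 was derived from dose-response curves over 6 or 7 drug concentrations by the median-effect method. Values are mean and STDEV of three to six independent experiments.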

CCRF-CEM [2] = test: Cytotoxicity against human vinblastine-resistant CCRF-CEM cells after 72 hrs by AlamarBlue assay; type: functional, cell-based; summary of the method: as §1
PC-3 = test: Cytotoxicity against human PC3 cells after 72 hrs by AlamarBlue assay; type: functional, cell-based; conditions: PC-3, 72 h; summary of the method: as §1
[3] = Cytotoxicity against human H460 cells after 72 hrs by AlamarBlue assay; type: functional, cell-based; conditions: NCI-H460, 72 h; summary of the method: as §1
[4] = Cytotoxicity against human H1299 cells after 72 hrs by AlamarBlue assay; type: functional, cell-based; conditions: NCI-H1299, 72 h; summary of the method: as §1
HCT-116 = test: Cytotoxicity against human HCT116 cells after 72 hrs by AlamarBlue assay; type: functional, cell-based; conditions: HCT-116, 72 h; summary of the method: as §1
CCRF-CEM [5] = test: Ratio of IC50 for human vinblastine-resistant CCRF-CEM cells to IC50 for human CCRF-CEM cells; type: functional
Summary of the method: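 Ratio of alamarBlue IC50 values, determined in the CCRF-CEM/VBL vinblastine-resistant subline and in the parental CCRF-CEM line.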

NCI-H460 [6] = test: Induction of apoptosis in human H460 cells assessed as early apoptotic cells at 2 uM after 24 hrs using Annexin V/propidium iodide staining by flow cytometry (reference value: 2%); type: functional
NCI-H460 [7] = test: Induction of apoptosis in human H460 cells assessed as necrotic cells at 2 uM after 48 hrs using Annexin V/propidium iodide staining by flow cytometry (reference value: 0.6%); type: functional
NCI-H460 [8] = test: Induction of apoptosis in human H460 cells assessed as late apoptotic cells at 2 uM after 48 hrs using Annexin V/propidium iodide staining by flow cytometry (reference value: 7%); type: functional
NCI-H460 [9] = test: Induction of apoptosis in human H460 cells assessed as early apoptotic cells at 2 uM after 48 hrs using Annexin V/propidium iodide staining by flow cytometry (reference value: 2%); type: functional
NCI-H460 [10] = test: Induction of apoptosis in human H460 cells assessed as necrotic cells at 2 uM after 72 hrs using Annexin V/propidium iodide staining by flow cytometry (reference value: 0.6%); type: functional
NCI-H460 [11] = test: Induction of apoptosis in human H460 cells assessed as late apoptotic cells at 2 uM after 72 hrs using Annexin V/propidium iodide staining by flow cytometry (reference value: 7%); type: functional
NCI-H460 [12] = test: Induction of apoptosis in human H460 cells assessed as early apoptotic cells at 2 uM after 72 hrs using Annexin V/propidium iodide staining by flow cytometry (reference value: 2%); type: functional
[13] = Cell cycle arrest in human H460 cells assessed as accumulation at G2/M phase after 24 hrs using propidium iodide staining by flow cytometry; type: functional, cell-based; conditions: NCI-H460
Summary of the method: (§2)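 H460 cells exposed to 0.25, 0.5, 1 or 2 µM for 24 h, then stained with […] propidium iodide in PBS with 0.1 mg/mL RNase A and 1% Triton X-100. DNA content and phase distribution read by flow cytometry. Values are the mean of 3 independent experiments.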

[14] = Cell cycle arrest in human H460 cells assessed as accumulation at G1 phase after 24 hrs using propidium iodide staining by flow cytometry; type: functional, cell-based; conditions: NCI-H460; summary of the method: as §2
[15] = Cell cycle arrest in human H460 cells assessed as accumulation at sub-G1 phase at 2 uM after 24 hrs using propidium iodide staining by flow cytometry; type: functional, cell-based; conditions: NCI-H460; summary of the method: as §2
NCI-H460 [16] = test: Induction of apoptosis in human H460 cells assessed as necrotic cells at 2 uM after 24 hrs using Annexin V/propidium iodide staining by flow cytometry (reference value: 0.6%); type: functional
NCI-H460 [17] = test: Induction of apoptosis in human H460 cells assessed as late apoptotic cells at 2 uM after 24 hrs using Annexin V/propidium iodide staining by flow cytometry (reference value: 7%); type: functional
[18] = Induction of DNA cross-linking activity in pEGFP-N1 DNA (unknown origin) at 20 uM after 2 hrs by alkaline agarose gel shift assay
Summary of the method: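 pEGFP-N1 plasmid DNA incubated with compound at 1, 10 or 20 µM in binding buffer (30 mM NaCl/10 mM sodium phosphate pH 7.4, 10 mM EDTA) for 2 h at 37 °C. DNA then linearized with BamHI for 6 h, ethanol-precipitated and run on alkaline agarose gel. Cross-linked double-stranded DNA was scored against single-stranded DNA. Melphalan (1 and 10 µM) was the positive control.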

For Cc1cc(Nc2cccc(F)c2)c2cc(NC(=O)Nc3ccc(N(CCCl)CCCl)cc3)ccc2n1, the IC50 (CCRF-CEM [1]) was 700 nM, the IC50 (CCRF-CEM [2]) was 9580 nM and the IC50 (PC-3) was 1490 nM. It also gave an IC50 [3] of 860 nM, an IC50 [4] of 1090 nM and an IC50 (HCT-116) of 740 nM. For the same compound, the “Ratio IC50” value (CCRF-CEM [5]) was 13.68.

In the case of CC[C@]1(O)C[C@@H]2CN(CCc3c([nH]c4ccccc34)[C@@](C(=O)OC)(c3cc4c(cc3OC)N(C)[C@H]3[C@@](O)(C(=O)OC)[C@H](OC(C)=O)[C@]5(CC)C=CCN6CC[C@]43[C@@H]65)C2)C1 [VINBLASTINE], the IC50 (CCRF-CEM [1]) is reported as 2.9 nM, the IC50 (CCRF-CEM [2]) is reported as 870 nM and the “Ratio IC50” value (CCRF-CEM [5]) is reported as 300.

In the case of Cc1cc(Nc2cccc(Br)c2)c2cc(NC(=O)Nc3ccc(N(CCCl)CCCl)cc3)ccc2n1, the Activity (NCI-H460 [6]) is reported as 3.7%, the Activity (NCI-H460 [7]) is reported as 21.8% and the Activity (NCI-H460 [8]) is reported as 32.6%. It also gave an Activity (NCI-H460 [9]) of 1.4%, an Activity (NCI-H460 [10]) of 9.8% and an Activity (NCI-H460 [11]) of 65.5%. For the same compound, the Activity (NCI-H460 [12]) was 3.7%, the IC50 (CCRF-CEM [1]) was 460 nM and the IC50 (CCRF-CEM [2]) was 5190 nM. The IC50 (PC-3) was 1410 nM, the IC50 [3] was 1180 nM and the IC50 [4] was 770 nM. The IC50 (HCT-116) was 490 nM, the “Ratio IC50” value (CCRF-CEM [5]) was 11.28 and the Activity [13] was “Dose-dependent effect”. For the same compound, the Activity [14] was “Dose-dependent effect”, the Activity [15] was “Active” and the Activity (NCI-H460 [16]) was 4.3%. The Activity (NCI-H460 [17]) was 16.7%.

In the case of O=C(Nc1ccc(N(CCCl)CCCl)cc1)Nc1ccc2nc(-c3ccccc3)cc(Nc3ccc(F)c(Cl)c3)c2c1, the IC50 (CCRF-CEM [1]) is reported as 2720 nM, the IC50 (CCRF-CEM [2]) is reported as 7070 nM and the IC50 (PC-3) is reported as 8860 nM. For the same compound, the IC50 [3] was 7810 nM, the IC50 [4] was 5390 nM and the IC50 (HCT-116) was 3580 nM. The “Ratio IC50” value (CCRF-CEM [5]) was 2.59.

Work on Cc1cc(Nc2cccc(Cl)c2)c2cc(NC(=O)Nc3ccc(N(CCCl)CCCl)cc3)ccc2n1 yielded an IC50 (CCRF-CEM [1]) of 590 nM, an IC50 (CCRF-CEM [2]) of 7560 nM and an IC50 (PC-3) of 1270 nM. It also gave an IC50 [3] of 1030 nM, an IC50 [4] of 880 nM and an IC50 (HCT-116) of 560 nM. For the same compound, the “Ratio IC50” value (CCRF-CEM [5]) was 12.81.

Cc1cccc(Nc2cc(C)nc3ccc(NC(=O)Nc4ccc(N(CCCl)CCCl)cc4)cc23)c1 showed an IC50 (CCRF-CEM [1]) of 390 nM, an IC50 (CCRF-CEM [2]) of 5850 nM and an IC50 (PC-3) of 1290 nM. For the same compound, the IC50 [3] was 920 nM, the IC50 [4] was 1050 nM and the IC50 (HCT-116) was 490 nM. The “Ratio IC50” value (CCRF-CEM [5]) was 15 and the Activity [18] was “Active”.

With Cc1cc(Nc2ccc(F)cc2)c2cc(NC(=O)Nc3ccc(N(CCCl)CCCl)cc3)ccc2n1 the IC50 (CCRF-CEM [1]) was 420 nM, the IC50 (CCRF-CEM [2]) was 11000 nM and the IC50 (PC-3) was 7160 nM. For the same compound, the IC50 [3] was 1010 nM, the IC50 [4] was 2370 nM and the IC50 (HCT-116) was 1060 nM. For the same compound, the “Ratio IC50” value (CCRF-CEM [5]) was 26.19.

For O=C(Nc1ccc(N(CCCl)CCCl)cc1)Nc1ccc2nc(-c3ccccc3)cc(Nc3cccc(Cl)c3)c2c1, the IC50 (CCRF-CEM [1]) was 2070 nM, the IC50 (CCRF-CEM [2]) was 4550 nM and the IC50 (PC-3) was 2130 nM. For the same compound, the IC50 [3] was 2260 nM, the IC50 [4] was 2350 nM and the IC50 (HCT-116) was 3690 nM. For the same compound, the “Ratio IC50” value (CCRF-CEM [5]) was 2.19.

With C#Cc1cccc(Nc2cc(C)nc3ccc(NC(=O)Nc4ccc(N(CCCl)CCCl)cc4)cc23)c1 the IC50 (CCRF-CEM [1]) was 470 nM, the IC50 (CCRF-CEM [2]) was 4490 nM and the IC50 (PC-3) was 1170 nM. The IC50 [3] was 700 nM, the IC50 [4] was 1130 nM and the IC50 (HCT-116) was 590 nM. For the same compound, the “Ratio IC50” value (CCRF-CEM [5]) was 9.55.

For COc1cccc(Nc2cc(C)nc3ccc(NC(=O)Nc4ccc(N(CCCl)CCCl)cc4)cc23)c1, the IC50 (CCRF-CEM [1]) was 280 nM, the IC50 (CCRF-CEM [2]) was 4220 nM and the IC50 (PC-3) was 2380 nM. It also gave an IC50 [3] of 1830 nM, an IC50 [4] of 1320 nM and an IC50 (HCT-116) of 620 nM. For the same compound, the “Ratio IC50” value (CCRF-CEM [5]) was 15.07 and the Activity [18] was “Active”.
